This experiment concerns HCV core protein (core106) dimerization, Hepatitis C virus. The experiment is described as follows: disruption of HCV core self-association – biochemical, AlphaScreen luminescence, single dose 15 µM, powder samples, late-stage follow-up (AID 651576). Conditions: AlphaScreen GST/Flag-core106 dimerization, at 15 µM, active compounds read high. The gist of the method:
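Assay system – HCV core106 dimerization between GST-tagged and Flag-tagged core106 proteins · Quantity – 150 nM of each tagged core106 protein · Repeats – three replicate wells per compound, averaged · Detection – AlphaScreen luminescence · Read-out – percent inhibition of AlphaScreen signal versus uninhibited protein-only wells · Incubation – protein preincubation 1 h at room temperature, 1 h per bead step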
Background: Bead proximity is the source of the signal in Alpha formats.

The source made the active and inactive calls.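 Rule for the calls: active = inhibition of at least 50%, averaged over three replicate wells; inactive = inhibition below 50%.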

Take `CCN(CC)C(=O)CSc1nc2nc(C)c(Cc3ccc(C)cc3)c(C)n2n1`: the inhibition (usually the percentage by which the read-out fell short of the control) was 11% (inactive). To `Cc1ccc(Cc2c(C)nc3nc(SCC(=O)N4CCCC4)nn3c2C)cc1` belongs 87%; to `Cc1ccc(Cc2c(C)nc3nc(SCC(=O)N4CCN(Cc5ccc(Cl)cc5)CC4)nn3c2C)cc1`, 44% (inactive). As to `Cc1nc2nc(SCC(=O)N(C)CCN3CCOCC3)nn2c(C)c1Cc1ccc(Br)cc1`, the inhibition is 12% (inactive). As for `Cc1ccc(Cc2c(C)nc3nc(SCC(=O)N4CCOCC4)nn3c2C)cc1`, the inhibition is 13% (inactive). For the compound `Cc1ccc(Cc2c(C)nc3nc(SCC(=O)NCCC(C)C)nn3c2C)cc1`, the inhibition is 43% (inactive). For `Cc1ccc(Cc2c(C)nc3nc(SCC(=O)NCCc4ccccc4)nn3c2C)cc1` the value was 40% (inactive). Take `Cc1ccc(Cc2c(C)nc3nc(SCC(=O)NCCN4CCN(Cc5ccc(Cl)cc5)CC4)nn3c2C)cc1`: the inhibition is 87%. Take `Cc1ccc(Cc2c(C)nc3nc(SCC(=O)NCCC4CCOCC4)nn3c2C)cc1`: the inhibition is < 50% (inactive). With `Cc1ccc(Cc2c(C)nc3nc(SCC(=O)NC4CCC(NC(=O)CSc5nc6nc(C)c(Cc7ccc(C)cc7)c(C)n6n5)CC4)nn3c2C)cc1` (centres undefined), the inhibition is 92%. To `Cc1ccc(Cc2c(C)nc3nc(SCC(=O)N4CCN(Cc5ccc(Br)cc5)CC4)nn3c2C)cc1` belongs 43% (inactive); to `Cc1ccc(Cc2c(C)nc3nc(SCC(=O)NCCN4CCN(C(=O)OC(C)(C)C)CC4)nn3c2C)cc1`, 51%. With `Cc1ccc(Cc2c(C)nc3nc(SCC(=O)NCCN4CCN(C(=O)c5ccc(F)cc5)CC4)nn3c2C)cc1`, the inhibition is < 50% (inactive). In the case of `Cc1ccc(Cc2c(C)nc3nc(SCC(=O)NCCN4CCCN(S(=O)(=O)c5ccccc5)CC4)nn3c2C)cc1`, the inhibition was 83%.

As to `Cc1ccc(Cc2c(C)nc3nc(SCC(=O)N(C)C)nn3c2C)cc1`, the inhibition is 51%. For `Cc1ccc(Cc2c(C)nc3nc(SCC(=O)NCCN4CCN(C(=O)C(C)C)CC4)nn3c2C)cc1`, the inhibition was < 50% (inactive).

For the compound `Cc1ccc(Cc2c(C)nc3nc(SCC(=O)NCC[N+]4(C)CCOCC4)nn3c2C)cc1`, the inhibition is 46% (inactive).

As to `Cc1ccc(Cc2c(C)nc3nc(SCC(=O)Nc4ccccc4NC(=O)CSc4nc5nc(C)c(Cc6ccc(C)cc6)c(C)n5n4)nn3c2C)cc1`, the inhibition is 80%. For `Cc1ccc(Cc2c(C)nc3nc(SCC(=O)NCCN4CCN(S(C)(=O)=O)CC4)nn3c2C)cc1` the value was < 50% (inactive); for `Cc1ccc(Cc2c(C)nc3nc(SCC(=O)NCCN4CCNCC4)nn3c2C)cc1`, 51%.

Take `Cc1ccc(Cc2c(CCc3ccccc3)nc3nc(SC(Cc4ccccc4)C(=O)NCCN4CCOCC4)nn3c2C)cc1` (centres undefined): the inhibition was 85%. To `Cc1ccc(Cc2c(C)nc3nc(SCC(=O)NC4CCN(C(=O)CSc5nc6nc(C)c(Cc7ccc(C)cc7)c(C)n6n5)CC4)nn3c2C)cc1` belongs 80%; to `Cc1cccc(Cc2c(C)nc3nc(SCC(=O)NCC(C)NC(=O)CSc4nc5nc(C)c(Cc6cccc(C)c6)c(C)n5n4)nn3c2C)c1` (centres undefined), 67%; to `Cc1ccc(Cc2c(C)nc3nc(SCC(=O)N4CCN(C(=O)CSc5nc6nc(C)c(Cc7ccc(C)cc7)c(C)n6n5)CC4)nn3c2C)cc1`, 87%.

For the origin of these results see PubChem BioAssay AID651576 (The Scripps Research Institute Molecular Screening Center, 2012).
